Experimental data from ChEMBL document CHEMBL1649131, “Tigecycline therapy significantly reduces the concentrations of inflammatory pulmonary cytokines and chemokines in a murine model of Mycoplasma pneumoniae pneumonia” (Antimicrob Agents Chemother, 2009).
Converted amounts (≈) assume the structure as drawn. The source made the active and inactive calls. The rule behind the calls is not given here.

Assays:
Mus musculus [1] = experiment: Immunological activity in BALB/c mouse infected with Mycoplasma pneumoniae ATCC 29342 assessed as decrease in MIG level in bronchoalveolar lavage fluid at 10 mg/kg, sc on first day followed by regimen of 5 mg/kg for 5 days measured after 1 days; format: functional, organism-based
In short: (§1)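 In BALB/c females infected intranasally with 10^7 CFU M. pneumoniae, sc dosing ran daily from day 1: 10 mg/kg first, then 5 mg/kg; saline placebo. BAL (500 µl SP4 broth via trachea) was collected ~24 h after the last dose at 1, 3 or 6 days of therapy, and cytokine/chemokine concentrations were measured, given as mean ± SD. There were 10 mice/group per time point; t test and two-way ANOVA were used, P<0.05.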

Mus musculus [2] = experiment: Immunological activity in BALB/c mouse infected with Mycoplasma pneumoniae ATCC 29342 assessed as decrease in MIG level in bronchoalveolar lavage fluid at 10 mg/kg, sc on first day followed by regimen of 5 mg/kg for 5 days measured after 3 days; format: functional, organism-based; in short: as §1
Mus musculus [3] = experiment: Immunological activity in BALB/c mouse infected with Mycoplasma pneumoniae ATCC 29342 assessed as decrease in MIG level in bronchoalveolar lavage fluid at 10 mg/kg, sc on first day followed by regimen of 5 mg/kg for 5 days measured after 6 days; format: functional, organism-based; in short: as §1
Mus musculus [4] = experiment: Immunological activity in BALB/c mouse infected with Mycoplasma pneumoniae ATCC 29342 assessed as decrease in TNFalpha level in bronchoalveolar lavage fluid at 10 mg/kg, sc on first day followed by regimen of 5 mg/kg for 5 days measured after 3 days; format: functional, organism-based; in short: as §1
Mus musculus [5] = experiment: Immunological activity in BALB/c mouse infected with Mycoplasma pneumoniae ATCC 29342 assessed as decrease in IL-2 level in bronchoalveolar lavage fluid at 10 mg/kg, sc on first day followed by regimen of 5 mg/kg for 5 days measured after 3 days; format: functional, organism-based; in short: as §1
Mus musculus [6] = experiment: Immunological activity in BALB/c mouse infected with Mycoplasma pneumoniae ATCC 29342 assessed as decrease in IL-4 level in bronchoalveolar lavage fluid at 10 mg/kg, sc on first day followed by regimen of 5 mg/kg for 5 days measured after 3 days; format: functional, organism-based; in short: as §1
Mus musculus [7] = experiment: Immunological activity in BALB/c mouse infected with Mycoplasma pneumoniae ATCC 29342 assessed as decrease in IL-5 level in bronchoalveolar lavage fluid at 10 mg/kg, sc on first day followed by regimen of 5 mg/kg for 5 days measured after 3 days; format: functional, organism-based; in short: as §1
Mus musculus [8] = experiment: Immunological activity in BALB/c mouse infected with Mycoplasma pneumoniae ATCC 29342 assessed as decrease in IL-6 level in bronchoalveolar lavage fluid at 10 mg/kg, sc on first day followed by regimen of 5 mg/kg for 5 days measured after 3 days; format: functional, organism-based; in short: as §1
Mus musculus [9] = experiment: Immunological activity in BALB/c mouse infected with Mycoplasma pneumoniae ATCC 29342 assessed as decrease in IL-10 level in bronchoalveolar lavage fluid at 10 mg/kg, sc on first day followed by regimen of 5 mg/kg for 5 days measured after 3 days; format: functional, organism-based; in short: as §1
Mus musculus [10] = experiment: Immunological activity in BALB/c mouse infected with Mycoplasma pneumoniae ATCC 29342 assessed as decrease in granulocyte-macrophage colony stimulating factor level in bronchoalveolar lavage fluid at 10 mg/kg, sc on first day followed by regimen of 5 mg/kg for 5 days measured after 3 days; format: functional, organism-based; in short: as §1
Mus musculus [11] = experiment: Immunological activity in BALB/c mouse infected with Mycoplasma pneumoniae ATCC 29342 assessed as decrease in MIP-1alpha level in bronchoalveolar lavage fluid at 10 mg/kg, sc on first day followed by regimen of 5 mg/kg for 5 days measured after 3 days; format: functional, organism-based; in short: as §1
Mus musculus [12] = experiment: Immunological activity in BALB/c mouse infected with Mycoplasma pneumoniae ATCC 29342 assessed as decrease in IP-10 level in bronchoalveolar lavage fluid at 10 mg/kg, sc on first day followed by regimen of 5 mg/kg for 5 days measured after 3 days; format: functional, organism-based; in short: as §1
Mus musculus [13] = experiment: Immunological activity in BALB/c mouse infected with Mycoplasma pneumoniae ATCC 29342 assessed as decrease in KC level in bronchoalveolar lavage fluid at 10 mg/kg, sc on first day followed by regimen of 5 mg/kg for 5 days measured after 3 days; format: functional, organism-based; in short: as §1
Mus musculus [14] = experiment: Immunological activity in BALB/c mouse infected with Mycoplasma pneumoniae ATCC 29342 assessed as decrease in MCP-1 level in bronchoalveolar lavage fluid at 10 mg/kg, sc on first day followed by regimen of 5 mg/kg for 5 days measured after 3 days; format: functional, organism-based; in short: as §1
[15] = Cmax in human serum at […] followed by regimen of […] for every 12 hrs; format: ADME, organism-based; parameters: route intravenous
[16] = AUC (0 to 24 hrs) in human serum at […] followed by regimen of […] for every 12 hrs; format: ADME, organism-based; parameters: time < 24 hr, route intravenous
[17] = Ratio of AUC in human alveolar cells to AUC in human serum at […] followed by […] regimen for every 12 hrs; format: ADME, organism-based, Pneumocyte; conditions: read-out: Ratio AUC
[18] = AUC in mouse pneumoniae model at 5 mg/kg; format: ADME, organism-based; parameters: dose 5 mg/kg; conditions: in vivo
[19] = test system: Mycoplasmoides pneumoniae; experiment: Antimicrobial activity against Mycoplasma pneumoniae by agar dilution method; format: functional
[20] = Ratio of Cmax in human lung to Cmax in human serum at […] followed by […] regimen for every 12 hrs; format: ADME, organism-based
[21] = test system: Mycoplasmoides pneumoniae; experiment: Antimicrobial activity against Mycoplasma pneumoniae ATCC 29342 infected in BALB/c mouse assessed as decrease in bacterial count in bronchoalveolar lavage fluid at 10 mg/kg, sc on first day followed by regimen of 5 mg/kg for 5 days measured after 6 days; format: functional, organism-based; conditions: M129
In short: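 Female BALB/c mice, 2 months old, inoculated intranasally once (day 0) with 10^7 CFU M. pneumoniae in 50 µl SP4 broth under isoflurane. From day 1, sc once daily for 6 days: 10 mg/kg day 1, then 5 mg/kg, in sterile 0.9% NaCl; saline placebo. BAL with 500 µl SP4 broth ~24 h after last dose; undiluted and 10-fold dilutions plated on SP4 agar at 37°C; colonies counted as log10 CFU/ml; 10 mice/group, two experiments.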

[22] = test system: Mycoplasmoides pneumoniae; experiment: Antimicrobial activity against Mycoplasma pneumoniae ATCC 29342 infected in BALB/c mouse assessed as decrease in bacterial infection-induced lung histopathology at 10 mg/kg, sc on first day followed by regimen of 5 mg/kg for 5 days measured after 3 days; format: functional, organism-based; conditions: M129
In short: (§2)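 Infected BALB/c mice (2-month-old females, intranasal 10^7 CFU M. pneumoniae, day 0) dosed sc daily from day 1: 10 mg/kg then 5 mg/kg, saline vehicle/placebo. Lungs with trachea fixed in 10% buffered formalin ~24 h after last dose, whole-mount paraffin sections stained H&E and scored for histopathology (HPS) and parenchymal pneumonia subscore; 10 mice/group per time point, two experiments; two-way ANOVA and t test.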

[23] = test system: Mycoplasmoides pneumoniae; experiment: Antimicrobial activity against Mycoplasma pneumoniae ATCC 29342 infected in BALB/c mouse assessed as decrease in bacterial infection-induced parenchymal cell histopathology at 10 mg/kg, sc on first day followed by regimen of 5 mg/kg for 5 days measured after 3 days; format: functional, organism-based; conditions: M129; in short: as §2
Mus musculus [24] = experiment: Immunological activity in BALB/c mouse infected with Mycoplasma pneumoniae ATCC 29342 assessed as decrease in IL1-beta level in bronchoalveolar lavage fluid at 10 mg/kg, sc on first day followed by regimen of 5 mg/kg for 5 days measured after 1 days; format: functional, organism-based; in short: as §1
Mus musculus [25] = experiment: Immunological activity in BALB/c mouse infected with Mycoplasma pneumoniae ATCC 29342 assessed as decrease in IL1-beta level in bronchoalveolar lavage fluid at 10 mg/kg, sc on first day followed by regimen of 5 mg/kg for 5 days measured after 3 days; format: functional, organism-based; in short: as §1
Mus musculus [26] = experiment: Immunological activity in BALB/c mouse infected with Mycoplasma pneumoniae ATCC 29342 assessed as decrease in IL1-beta level in bronchoalveolar lavage fluid at 10 mg/kg, sc on first day followed by regimen of 5 mg/kg for 5 days measured after 6 days; format: functional, organism-based; in short: as §1
Mus musculus [27] = experiment: Immunological activity in BALB/c mouse infected with Mycoplasma pneumoniae ATCC 29342 assessed as decrease in IL-12 level in bronchoalveolar lavage fluid at 10 mg/kg, sc on first day followed by regimen of 5 mg/kg for 5 days measured after 1 days; format: functional, organism-based; in short: as §1
Mus musculus [28] = experiment: Immunological activity in BALB/c mouse infected with Mycoplasma pneumoniae ATCC 29342 assessed as decrease in IL-12 level in bronchoalveolar lavage fluid at 10 mg/kg, sc on first day followed by regimen of 5 mg/kg for 5 days measured after 3 days; format: functional, organism-based; in short: as §1
Mus musculus [29] = experiment: Immunological activity in BALB/c mouse infected with Mycoplasma pneumoniae ATCC 29342 assessed as decrease in IL-12 level in bronchoalveolar lavage fluid at 10 mg/kg, sc on first day followed by regimen of 5 mg/kg for 5 days measured after 6 days; format: functional, organism-based; in short: as §1
Mus musculus [30] = experiment: Immunological activity in BALB/c mouse infected with Mycoplasma pneumoniae ATCC 29342 assessed as decrease in INF-gamma level in bronchoalveolar lavage fluid at 10 mg/kg, sc on first day followed by regimen of 5 mg/kg for 5 days measured after 1 days; format: functional, organism-based; in short: as §1
Mus musculus [31] = experiment: Immunological activity in BALB/c mouse infected with Mycoplasma pneumoniae ATCC 29342 assessed as decrease in INF-gamma level in bronchoalveolar lavage fluid at 10 mg/kg, sc on first day followed by regimen of 5 mg/kg for 5 days measured after 3 days; format: functional, organism-based; in short: as §1
Mus musculus [32] = experiment: Immunological activity in BALB/c mouse infected with Mycoplasma pneumoniae ATCC 29342 assessed as decrease in INF-gamma level in bronchoalveolar lavage fluid at 10 mg/kg, sc on first day followed by regimen of 5 mg/kg for 5 days measured after 6 days; format: functional, organism-based; in short: as §1

CN(C)c1cc(NC(=O)CNC(C)(C)C)c(O)c2c1C[C@H]1C[C@H]3[C@H](N(C)C)C(O)=C(C(N)=O)C(=O)[C@@]3(O)C(O)=C1C2=O [TIGECYCLINE]
Activity (Mus musculus [1]): Active
Activity (Mus musculus [2]): Active
Activity (Mus musculus [3]): Active
Activity (Mus musculus [4]): Active
Activity (Mus musculus [5]): inactive
Activity (Mus musculus [6]): inactive
Activity (Mus musculus [7]): inactive
Activity (Mus musculus [8]): inactive
Activity (Mus musculus [9]): inactive
Activity (Mus musculus [10]): inactive
Activity (Mus musculus [11]): Active
Activity (Mus musculus [12]): Active
Activity (Mus musculus [13]): inactive
Activity (Mus musculus [14]): inactive
Cmax [15]: 630 ng/mL
AUC at 24 h [16]: 4700 ng·h/mL
Kp at 12 h [17]: 78
AUC [18]: 2900 ng·h/mL
MIC [19]: 0.06 µg/mL (≈ 0.102 µM)
Kp at 12 h [20]: 8.6
Activity [21]: Active
Activity [22]: Active
Activity [23]: Active
Activity (Mus musculus [24]): Active
Activity (Mus musculus [25]): Active
Activity (Mus musculus [26]): Active
Activity (Mus musculus [27]): Active
Activity (Mus musculus [28]): Active
Activity (Mus musculus [29]): Active
Activity (Mus musculus [30]): Active
Activity (Mus musculus [31]): Active
Activity (Mus musculus [32]): Active
